Common to all, as to assay type: functional
A short description of experiment [1]: Growth inhibition of human UACC62 cells after 48 hrs by sulforhodamine B assay. The conditions noted are these: UACC-62, 48 h; for CC50: read-out: LD50 (the source's name). In short, it runs like this: (§1)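 NCI-60 panel screen by SRB assay (Rubinstein method). Percentage growth taken from optical density of SRB colour, read before and 48 hrs after exposure to compound or vehicle control. All analogues first screened at 10^-5 M. Analogues giving 60% growth inhibition at that level in at least eight lines then went to a five-concentration dose-response study.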

A further experiment concerns SK-MEL-28. Briefly: Growth inhibition of human SK-MEL-28 cells after 48 hrs by sulforhodamine B assay. Conditions: SK-MEL-28, 48 h; for CC50: read-out: LD50 (the source's name). In short, it runs like this:
as §1

Experiment [2] can be described thus: Growth inhibition of human Hs 578T cells after 48 hrs by sulforhodamine B assay. Conditions: for CC50: read-out: LD50 (the source's name). Summed up:
as §1

Another experiment relates to MDA-MB-435. As to the kind of experiment: Growth inhibition of human MDA-MB-435 cells after 48 hrs by sulforhodamine B assay. Conditions: MDA-MB-435, 48 h; for LC50 (concentration killing 50% of cells): read-out: LD50. In short, it runs like this: (§2)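 NCI-60 sulforhodamine B screen. Compounds were first tested at a single dose of 10⁻⁵ M; hits, defined as ≥60% growth inhibition in at least eight lines, went on to a five-concentration dose–response. SRB optical density was read before and 48 h after exposure to compound or vehicle. Percentage growth was calculated from OD.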
(In general: Sulforhodamine B stains cellular protein and so reports cell mass.)

Experiment [3] can be described thus: Growth inhibition of human UO31 cells after 48 hrs by sulforhodamine B assay. Conditions: UO-31, 48 h; for LC50 (concentration killing 50% of cells): read-out: LD50. Summed up: as §1
The nature of experiment [4]: Growth inhibition of human SF539 cells after 48 hrs by sulforhodamine B assay. The conditions noted are these: SF-539, 48 h; for LC50 (concentration giving 50% cell kill): read-out: LD50. Summed up: as §2
Experiment [5] in a line: Growth inhibition of human DU145 cells after 48 hrs by sulforhodamine B assay. Conditions: DU-145, 48 h; for CC50: read-out: LD50 (the source's name). Summed up:
as §1

A short description of experiment [6]: Growth inhibition of human OVCAR4 cells after 48 hrs by sulforhodamine B assay. Conditions: OVCAR-4, 48 h; for LC50 (concentration killing 50% of cells): read-out: LD50. Summed up: as §1
The test system of another experiment is M14. Briefly: Growth inhibition of human M14 cells after 48 hrs by sulforhodamine B assay. The conditions noted are these: M14, 48 h; for CC50: read-out: LD50 (the source's name). Summed up: as §1

Structures are written as SMILES.

As for `COc1cc(-c2n[nH]nc2-c2ccc3c(c2)OCO3)cc(OC)c1OC`, the GI50 was greater than 100 µM in experiment [1]; 0.24 µM in the experiment on SK-MEL-28; 0.44 µM in [2]; 0.09 µM with MDA-MB-435; 0.66 µM in experiment [3]; 0.18 µM in experiment [4]. Besides, the 50% growth inhibitory concentration (GI50) in [5] worked out at 0.35 µM; in experiment [6], 0.08 µM. Further, the CC50 (in experiment [1]; with SK-MEL-28; in experiment [2]; in experiment [5]) was greater than 100 µM in each case. The LC50 (concentration killing 50% of cells) (in the experiment with MDA-MB-435; in [3]; in experiment [6]) was greater than 100 µM in each case. Besides, the LC50 (concentration giving 50% cell kill) in experiment [4] was greater than 100 µM.

As for `COc1ccc(-c2nn[nH]c2-c2cc(OC)c(OC)c(OC)c2)cc1`, the GI50 (in [2]; in the experiment on MDA-MB-435; in experiment [3]; in experiment [4]; in experiment [5]; in the experiment with M14) was less than 0.01 µM in each case. Further, the GI50 in [6] was less than 0.01 µM. Moreover, the CC50 (in [2]; in experiment [5]; with M14) was greater than 100 µM in each case. In addition, the concentration for total growth inhibition (TGI) (in the experiment with MDA-MB-435; in [4]) was less than 0.01 µM throughout. Further, the LC50 (concentration killing 50% of cells) (in the experiment on MDA-MB-435; in [3]; in [6]) was greater than 100 µM each time. In addition, in experiment [4], the LC50 (concentration giving 50% cell kill) was greater than 100 µM.

In the case of `Clc1ccc(-c2n[nH]nc2-c2ccccn2)c(Cl)c1`, the 50% growth inhibitory concentration (GI50) came out at 3.35 µM in [1]; 5.39 µM with SK-MEL-28; 11.6 µM in experiment [2]; 2.2 µM in the experiment with MDA-MB-435; 6.84 µM in experiment [3]; 1.41 µM in experiment [5]. Moreover, the 50% growth inhibitory concentration (GI50) worked out at 14.3 µM in the experiment on M14 and 3.04 µM in [6]. The CC50 (in experiment [1]; in the experiment with SK-MEL-28; in experiment [2]; in experiment [5]; with M14) was greater than 100 µM in each case. Further, the LC50 (concentration killing 50% of cells) (in the experiment with MDA-MB-435; in experiment [3]; in experiment [6]) was greater than 100 µM in each case.

Turning to `COc1ccc(-c2n[nH]nc2-c2cc(OC)cc(OC)c2)cc1`, the 50% growth inhibitory concentration (GI50) in experiment [1] was less than 0.01 µM; in [2], 0.041 µM; with MDA-MB-435 it was less than 0.01 µM; in experiment [3] it was 0.02 µM; in experiment [4] it was 0.014 µM; in experiment [5], 0.045 µM. In addition, the GI50 in the experiment with M14 is less than 0.01 µM. Also, the CC50 (in experiment [1]; in experiment [2]; in experiment [5]; in the experiment with M14) was greater than 100 µM throughout. Total growth inhibition with MDA-MB-435 (TGI) required 0.01 µM. The LC50 (concentration killing 50% of cells) (in the experiment on MDA-MB-435; in [3]) was greater than 100 µM each time. For the same compound, the LC50 (concentration giving 50% cell kill) in experiment [4] was greater than 100 µM.

With `COc1cc(-c2n[nH]nc2-c2ccc3c(c2)OCCO3)cc(OC)c1OC`, the 50% growth inhibitory concentration (GI50) in [1] was greater than 100 µM; in the experiment on SK-MEL-28, greater than 100 µM; in experiment [2], 0.668 µM; in the experiment on MDA-MB-435, less than 0.01 µM; in experiment [3], less than 0.01 µM; in experiment [4] it was less than 0.01 µM. Also, the 50% growth inhibitory concentration (GI50) was 0.025 µM in experiment [5], less than 0.01 µM in the experiment with M14 and 0.034 µM in experiment [6]. In addition, the CC50 (in [1]; in the experiment with SK-MEL-28; in experiment [2]; in experiment [5]; in the experiment with M14) was greater than 100 µM throughout. In addition, the LC50 (concentration killing 50% of cells) (in the experiment on MDA-MB-435; in [3]; in [6]) was greater than 100 µM in each case. For the same compound, the LC50 (concentration giving 50% cell kill) in [4] is greater than 100 µM.

With `COc1cc(-c2n[nH]nc2-c2ccc3ccccc3n2)cc(OC)c1OC`, the GI50 was 0.157 µM in [1]; greater than 100 µM in the experiment with SK-MEL-28; less than 0.01 µM in the experiment with MDA-MB-435; 0.092 µM in experiment [3]; 0.02 µM in experiment [4]; 0.027 µM in [5]. Also, the figures for the concentration for 50% growth inhibition (GI50) (in the experiment with M14; in experiment [6]) were 0.022 µM and 0.077 µM, respectively. Also, the CC50 (in experiment [1]; in the experiment on SK-MEL-28; in experiment [5]; with M14) was greater than 100 µM in each case. In addition, the LC50 (concentration killing 50% of cells) (in the experiment with MDA-MB-435; in experiment [3]; in experiment [6]) was greater than 100 µM throughout. The LC50 (concentration giving 50% cell kill) in [4] is greater than 100 µM.

Usually GI50 stands for the concentration at which growth is held to half of that of the control. A higher GI50 goes with less potent growth inhibition. The term TGI denotes the concentration giving total growth inhibition. A higher TGI goes with lower sensitivity of the cells.

Values taken from ChEMBL document CHEMBL3739417, “Synthesis and biological evaluation of novel 4,5-disubstituted 2H-1,2,3-triazoles as cis-constrained analogues of combretastatin A-4” (2015).
